Data reported in ChEMBL document CHEMBL1124127, “Central dopaminergic and 5-hydroxytryptaminergic effects of C3-methylated derivatives of 8-hydroxy-2-(di-n-propylamino)tetralin” (J Med Chem, 1988).

Columns and labels:
[1] = tested on: Rattus norvegicus; experiment: Effect on in vivo accumulation of 5-HTP was measured in rat corpus striatum at 48(umol/kg) dose; format: functional
In short: (§1)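 Rats not pretreated with reserpine received test drug (hydrochloride or hydrobromide salt) sc in the neck region 60 min before death. NSD 1015 decarboxylase inhibitor (100 mg/kg, i.e., 573 μmol/kg, ip) was given 30 min before decapitation. Brain was dissected on ice. Tissue was homogenized in 0.1 M perchloric acid with α-methyl-DOPA internal standard. Analytes were quantified by ion-pair reversed-phase HPLC-electrochemical detection. Values are means ± SEM, n = 3-7 per treated group.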

[2] = tested on: Rattus norvegicus; experiment: Effect on in vivo accumulation of DOPA was measured in rat corpus striatum at 48(Micromol/kg) dose; format: functional; in short: as §1
[3] = tested on: Rattus norvegicus; experiment: Effect on in vivo accumulation of DOPA was measured in rat limbic system at 48(Micromol/kg) dose; format: functional; in short: as §1
[4] = tested on: Rattus norvegicus; experiment: Effect on in vivo accumulation of dopamine(DA) was measured in rat limbic system at 48(Micromol/kg) dose; format: functional
In short: (§2)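 Non-reserpinized rats got the test drug sc in the neck (5 mL/kg) 60 min before death, and NSD 1015 (573 µmol/kg ip) 30 min before death. After decapitation, the limbic system was dissected on ice, frozen and homogenized in 0.1 M perchloric acid with α-methyl-DOPA internal standard. DA was measured by ion-pair reversed-phase HPLC with electrochemical detection. Data are mean ± SEM (controls n=17-19, treated 3-7), analysed by ANOVA/Dunnett.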

[5] = tested on: Rattus norvegicus; experiment: Effect on in vivo accumulation of […] was measured in rat corpus striatum at 48(Micromol/kg) dose; format: functional; in short: as §1
[6] = tested on: Rattus norvegicus; experiment: Effect on in vivo accumulation of 5-HTP was measured in rat limbic system at 48(Micromol/kg) dose; format: functional; in short: as §1
[7] = tested on: Rattus norvegicus; experiment: Effect on in vivo accumulation of dopamine(DA) was measured in rat limbic system at 50(Micromol/kg) dose; format: functional; in short: as §2
[8] = tested on: Rattus norvegicus; experiment: Effect on in vivo accumulation of 5-HTP was measured in rat limbic system at 50(Micromol/kg) dose; format: functional; in short: as §1
[9] = tested on: Rattus norvegicus; experiment: Effect on in vivo accumulation of DOPA was measured in rat limbic system at 50(Micromol/kg) dose; format: functional; in short: as §1
[10] = tested on: Rattus norvegicus; experiment: Effect on in vivo accumulation of […] was measured in rat corpus striatum at 50(Micromol/kg) dose; format: functional; in short: as §1
[11] = tested on: Rattus norvegicus; experiment: Effect on in vivo accumulation of DOPA was measured in rat corpus striatum at 50(Micromol/kg) dose; format: functional; in short: as §1
[12] = tested on: Rattus norvegicus; experiment: Effect on in vivo accumulation of 5-HTP was measured in rat corpus striatum at 50(umol/kg) dose; format: functional; in short: as §1
[13] = target: T1, 5-hydroxytryptamine receptor 1A (Rattus norvegicus, UniProt P19327); experiment: (§3) In vitro Inhibitory activity tested at 5-hydroxytryptamine 1A receptor binding site in rat; format: functional
T1 sequence (P19327 whole entry): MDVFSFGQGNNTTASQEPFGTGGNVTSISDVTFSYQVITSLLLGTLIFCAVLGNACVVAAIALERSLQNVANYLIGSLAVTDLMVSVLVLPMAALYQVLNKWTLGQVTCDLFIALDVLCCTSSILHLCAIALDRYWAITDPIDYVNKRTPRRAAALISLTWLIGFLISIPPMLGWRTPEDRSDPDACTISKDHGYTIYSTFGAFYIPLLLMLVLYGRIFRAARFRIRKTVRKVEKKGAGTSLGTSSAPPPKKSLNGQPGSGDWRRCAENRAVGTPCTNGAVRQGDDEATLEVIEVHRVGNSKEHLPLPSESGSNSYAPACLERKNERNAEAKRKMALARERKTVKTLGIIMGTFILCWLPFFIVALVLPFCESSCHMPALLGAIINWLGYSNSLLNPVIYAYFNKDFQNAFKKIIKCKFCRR
In short: (§4)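 Competition binding used rat brain membranes washed in 50 mM Tris-HCl pH 7.4, preincubated 10 min at 37 °C to remove 5-HT, and used at 10 mg wet tissue/mL. Assay: 1 nM [3H]-8-OH-DPAT, 3 mM CaCl2, 100 µM pargyline, 15 min at 37 °C, then filtration on PEI-treated filters. Nonspecific binding was set with 10 µM 5-HT. IC50 came from four-parameter logistic regression, mean ± SEM of N experiments.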

[14] = tested on: Rattus norvegicus; experiment: Effect on in vivo accumulation of dopamine(DA) was measured in rat limbic system at 66(Micromol/kg) dose; format: functional; in short: as §2
[15] = tested on: Rattus norvegicus; experiment: Effect on in vivo accumulation of […] was measured in rat corpus striatum at 66(Micromol/kg) dose; format: functional; in short: as §1
[16] = tested on: Rattus norvegicus; experiment: Effect on in vivo accumulation of DOPA was measured in rat limbic system at 66(Micromol/kg) dose; format: functional; in short: as §1
[17] = tested on: Rattus norvegicus; experiment: Effect on in vivo accumulation of 5-HTP was measured in rat corpus striatum at 66(umol/kg) dose; format: functional; in short: as §1
[18] = tested on: Rattus norvegicus; experiment: Effect on in vivo accumulation of 5-HTP was measured in rat limbic system at 66(Micromol/kg) dose; format: functional; in short: as §1
[19] = tested on: Rattus norvegicus; experiment: Effect on in vivo accumulation of DOPA was measured in rat corpus striatum at 66(Micromol/kg) dose; format: functional; in short: as §1
[20] = tested on: Rattus norvegicus; experiment: Effect on in vivo accumulation of dopamine(DA) was measured in rat limbic system at 59(Micromol/kg) dose; format: functional; in short: as §2
[21] = tested on: Rattus norvegicus; experiment: Effect on in vivo accumulation of DOPA was measured in rat limbic system at 59(Micromol/kg) dose; format: functional; in short: as §1
[22] = tested on: Rattus norvegicus; experiment: Effect on in vivo accumulation of […] was measured in rat corpus striatum at 59(Micromol/kg) dose; format: functional; in short: as §1
[23] = tested on: Rattus norvegicus; experiment: Effect on in vivo accumulation of DOPA was measured in rat corpus striatum at 59(Micromol/kg) dose; format: functional; in short: as §1
[24] = tested on: Rattus norvegicus; experiment: Effect on in vivo accumulation of 5-HTP was measured in rat limbic system at 59(Micromol/kg) dose; format: functional; in short: as §1
[25] = tested on: Rattus norvegicus; experiment: Effect on in vivo accumulation of 5-HTP was measured in rat corpus striatum at 59(umol/kg) dose; format: functional; in short: as §1
[26] = target: T1, 5-hydroxytryptamine receptor 1A; experiment: as §3; in short: as §4

CCCN(CCC)[C@H]1Cc2c(cccc2OC)C[C@@H]1C (racemic)
Activity [1]: <61.3 ng/g
Activity [2]: 979 ng/g
Activity [3]: 389 ng/g
Activity [4]: 1225 ng/g
Activity [5]: 5833 ng/g
Activity [6]: 145 ng/g

CCCN(CCC)[C@H]1Cc2c(O)cccc2C[C@H]1C (racemic) [listing 1 of 2 here]
Activity [7]: <678 ng/g
Activity [8]: 138 ng/g
Activity [9]: 436 ng/g
Activity [10]: <2935 ng/g
Activity [11]: 1059 ng/g
Activity [12]: <57.8 ng/g
IC50 [13]: 774 nM

CCCN(CCC)[C@H]1Cc2c(cccc2OC)C[C@H]1C (racemic)
Activity [1]: 88.8 ng/g
Activity [2]: 1078 ng/g
Activity [3]: 414 ng/g
Activity [4]: 1342 ng/g
Activity [5]: 6465 ng/g
Activity [6]: 141 ng/g

CCCN(CCC)[C@H]1Cc2c(O)cccc2CC1(C)C (racemic)
Activity [1]: 90 ng/g
Activity [2]: 982 ng/g
Activity [3]: 362 ng/g
Activity [4]: 1125 ng/g
Activity [5]: 5417 ng/g
Activity [6]: 158 ng/g

COc1cccc2c1C[C@H](N)[C@@H](C)C2 (racemic)
Activity [14]: 1243 ng/g
Activity [15]: <6863 ng/g
Activity [16]: 356 ng/g
Activity [17]: 90.2 ng/g
Activity [18]: <106 ng/g
Activity [19]: <823 ng/g

CCCN[C@H]1Cc2c(O)cccc2C[C@@H]1C (racemic)
Activity [20]: 1215 ng/g
Activity [21]: 400 ng/g
Activity [22]: 5877 ng/g
Activity [23]: 1047 ng/g
Activity [24]: 155 ng/g
Activity [25]: 101 ng/g

CCCN[C@H]1Cc2c(O)cccc2C[C@H]1C (racemic)
Activity [20]: 1058 ng/g
Activity [21]: <283 ng/g
Activity [22]: 4530 ng/g
Activity [23]: <633 ng/g
Activity [24]: <98.1 ng/g
Activity [25]: 69 ng/g

CCCN(CCC)[C@H]1Cc2c(O)cccc2C[C@H]1C (racemic) [listing 2 of 2 here]
IC50 [26]: 774 nM

CCCN(CCC)[C@H]1Cc2c(O)cccc2C[C@@H]1C (racemic; form 1)
IC50 [26]: 129 nM

CCCN(CCC)[C@H]1Cc2c(O)cccc2C[C@@H]1C (racemic; form 2)
Activity [7]: <775 ng/g
Activity [8]: <79.3 ng/g
Activity [9]: 348 ng/g
Activity [10]: <3871 ng/g
Activity [11]: 792 ng/g
Activity [12]: <27.1 ng/g
IC50 [26]: 129 nM
